Experiments:
[1] = Inhibition of HCV1a H77 NS5B assessed as [3H]UTP incorporation into RNA by scintillation counting; parameters: species or system Hepatitis C virus (isolate H77)
Outline: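 Two-fold serial inhibitor dilutions were preincubated for 15 min at room temperature with NS5B (genotype 1a H77 or genotype 1b BK, 20-50 nM) in 20 mM Tris-Cl pH 7.4, 2 mM MnCl₂, 1 mM DTT, 1 mM EDTA and 60-125 µM GTP. Reactions were started with 20 µM CTP, 20 µM ATP, 1 µM ³H-UTP, 5 nM template RNA and RNase inhibitor, then run 2-4 h at room temperature.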

[2] = AUC (0 to infinity) in Sprague-Dawley rat at 5 mg/kg, po; format: ADME, organism-based; parameters: time infinity, dose 5 mg/kg, route oral; details: plasma
Outline: (§1)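 Overnight-fasted Sprague-Dawley rats (n = 3) received a single 5 mg/kg iv or oral dose in DMSO/PEG400 (1:9, v/v). Mean concentrations were fitted multiexponentially. AUC₀₋ₜ was calculated by linear trapezoidal rule and extrapolated to infinity using Cₜ divided by the terminal rate constant.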

[3] = Oral bioavailability in Sprague-Dawley rat at 5 mg/kg; format: ADME, organism-based; details: in vivo; outline: as §1
[4] = Clearance in Sprague-Dawley rat at 5 mg/kg, iv; format: ADME, organism-based; parameters: dose 5 mg/kg, route intravenous; details: in vivo; outline: as §1
[5] = Half life in Sprague-Dawley rat at 5 mg/kg, iv; format: ADME, organism-based; parameters: dose 5 mg/kg, route intravenous; details: in vivo; outline: as §1
[6] = system: Hepatitis C virus; assay: Antiviral activity against HCV1a H77 assessed as inhibition of viral replication by cell-based replicon assay; format: functional, organism-based, Hepacivirus hominis; details: genotype 1a H77
Outline: (§2)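 Stable luciferase-reporter subgenomic replicon Huh-7 lines (1a H77; 1b Con1) were seeded at 5000 cells/well in DMEM with 5% FBS. The next day an eight-point half-log dilution series was added from DMSO stocks. After 3 days the cells were lysed, luciferin was added and luminescence was read. EC₅₀ came from percent inhibition of replication at each concentration.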

[7] = Cmax in Sprague-Dawley rat at 5 mg/kg, po; format: ADME, organism-based; parameters: dose 5 mg/kg, route oral; details: in vivo; outline: as §1
[8] = Drug level in Sprague-Dawley rat liver at 5 mg/kg, po after 1 hr; format: ADME, organism-based; parameters: dose 5 mg/kg, route oral; details: read-out: Drug uptake
Outline: (§3)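 Sprague-Dawley rats were given 5 mg/kg orally in DMSO/PEG400 (1:9, v/v). Separate animals were sampled for liver and plasma at 1, 6 and 12 h. Drug in liver (µg/g) and in plasma was measured by LC-MS, and liver/plasma ratios were taken at each time.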

[9] = Ratio of drug level in liver to plasma of Sprague-Dawley rat at 5 mg/kg, po after 6 hrs; format: ADME, organism-based; parameters: dose 5 mg/kg, route oral; details: liver and plasma; outline: as §3
[10] = system: Hepatitis C virus; assay: Antiviral activity against HCV1b Con1 infected in human Huh7 cells assessed as inhibition viral subgenomic replication […]; format: functional, organism-based, Hepacivirus hominis; details: isolate Con1, Huh-7
[11] = system: Hepatitis C virus; assay: Antiviral activity against HCV1b Con1 infected in human Huh7 cells assessed as inhibition viral subgenomic replication; format: functional, organism-based, Hepacivirus hominis; details: isolate Con1, Huh-7; outline: as §2
[12] = system: Hepatitis C virus; assay: Antiviral activity against HCV1a H77 infected in human Huh7 cells assessed as inhibition viral subgenomic replication; format: functional, organism-based, Hepacivirus hominis; details: genotype 1a H77, Huh-7; outline: as §2
[13] = target: Genome polyprotein (Hepatitis C virus genotype 1b (isolate Con1) (HCV), UniProt Q9WMX2); assay: Inhibition of HCV1b Con1 NS5B assessed as [3H]UTP incorporation into RNA by scintillation counting
[14] = Drug level in Sprague-Dawley rat liver at 5 mg/kg, po after 12 hrs; format: ADME, organism-based; parameters: dose 5 mg/kg, route oral; details: read-out: Drug uptake; outline: as §3
[15] = Ratio of drug level in liver to plasma of Sprague-Dawley rat at 5 mg/kg, po after 12 hrs; format: ADME, organism-based; parameters: dose 5 mg/kg, route oral; details: liver and plasma; outline: as §3
[16] = Ratio of drug level in liver to plasma of Sprague-Dawley rat at 5 mg/kg, po after 1 hr; format: ADME, organism-based; parameters: dose 5 mg/kg, route oral; details: liver and plasma; outline: as §3
[17] = Drug level in Sprague-Dawley rat liver at 5 mg/kg, po after 6 hrs; format: ADME, organism-based; parameters: dose 5 mg/kg, route oral; details: read-out: Drug uptake; outline: as §3

Sequence of Genome polyprotein (Q9WMX2 2420-3010 limits assumed): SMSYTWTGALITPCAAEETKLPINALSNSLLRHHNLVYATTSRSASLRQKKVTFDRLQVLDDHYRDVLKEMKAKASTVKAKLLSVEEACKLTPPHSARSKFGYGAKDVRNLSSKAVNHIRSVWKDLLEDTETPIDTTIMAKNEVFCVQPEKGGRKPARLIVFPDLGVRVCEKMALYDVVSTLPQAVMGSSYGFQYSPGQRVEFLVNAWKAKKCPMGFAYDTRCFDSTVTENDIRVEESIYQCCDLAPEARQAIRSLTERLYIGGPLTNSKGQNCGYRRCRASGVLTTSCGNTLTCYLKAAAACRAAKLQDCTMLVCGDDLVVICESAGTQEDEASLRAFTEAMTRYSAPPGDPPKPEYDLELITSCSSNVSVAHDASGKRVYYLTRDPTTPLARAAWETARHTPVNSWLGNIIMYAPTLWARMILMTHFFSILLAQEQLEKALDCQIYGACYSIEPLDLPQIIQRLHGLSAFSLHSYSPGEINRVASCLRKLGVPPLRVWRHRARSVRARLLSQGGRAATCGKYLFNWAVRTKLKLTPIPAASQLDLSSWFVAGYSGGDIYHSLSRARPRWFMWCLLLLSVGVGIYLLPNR

Structure (SMILES) | IC50 [1] [nM] | bioavailability [3] [%] | clearance [4] [mL/min/kg] | half-life [5] [h] | EC50 [6] [nM] | also measured
CON[C@]1(CCC(C)C)C(=O)C(C2=NS(=O)(=O)c3cc(NS(C)(=O)=O)ccc3N2)=C(O)c2ccccc21 | 6 | 34.1 | 45 | 0.6 | 12 | AUC(0-inf) [2]: 350 ng·h/mL
COc1cccc(CNC2(CCC(C)C)C(=O)C(C3=NS(=O)(=O)c4cc(NS(C)(=O)=O)ccc4N3)=C(O)c3ccccc32)c1 (stereo not drawn) | 14 |  |  |  | 38 | 
Cc1cccc(C)c1CNC1(CCC(C)(C)C)C(=O)C(C2=NS(=O)(=O)c3cc(NS(C)(=O)=O)ccc3N2)=C(O)c2ccccc21 (stereo not drawn) | 24 | 53.7 | 13 | 5 | 21 | AUC(0-inf) [2]: 3500 ng·h/mL; Cmax [7]: 460 ng/mL
CC(C)CC[C@@]1(NCc2ccccc2)C(=O)C(C2=NS(=O)(=O)c3cc(NS(C)(=O)=O)ccc3N2)=C(O)c2ccccc21 | 10 | 13.3 | 19.3 | 1.7 | 16 | concentration at 1 h [8]: 3590 ng/g; Kp at 6 h [9]: 6; EC50 [10]: 273 nM; EC50 [11]: 15 nM; EC50 [12]: 68 nM; AUC(0-inf) [2]: 600 ng·h/mL; IC50 [13]: 16 nM; Cmax [7]: 80 ng/mL; concentration at 12 h [14]: 880 ng/g; Kp at 12 h [15]: 3; Kp at 1 h [16]: 12; concentration at 6 h [17]: 2350 ng/g
Cc1ccc(CNC2(CCC(C)(C)C)C(=O)C(C3=NS(=O)(=O)c4cc(NS(C)(=O)=O)ccc4N3)=C(O)c3ccccc32)cn1 (stereo not drawn) | 14 | 0 | 98.3 | 0.5 | 11 | 
CC(C)(C)CCC1(NCc2ccc(-c3ccccc3)cc2)C(=O)C(C2=NS(=O)(=O)c3cc(NS(C)(=O)=O)ccc3N2)=C(O)c2ccccc21 (stereo not drawn) | 27 |  |  |  |  | 
CC(C)CCC1(N)C(=O)C(C2=NS(=O)(=O)c3cc(NS(C)(=O)=O)ccc3N2)=C(O)c2ccccc21 (stereo not drawn) | 12 |  |  |  | 29 | 
CC(C)(C)CCC1(NCc2ccc(O)cc2)C(=O)C(C2=NS(=O)(=O)c3cc(NS(C)(=O)=O)ccc3N2)=C(O)c2ccccc21 (stereo not drawn) | 20 |  |  |  | 13 | 
CC(C)CCC1(NC(N)=O)C(=O)C(C2=NS(=O)(=O)c3cc(NS(C)(=O)=O)ccc3N2)=C(O)c2ccccc21 (stereo not drawn) | 27 |  |  |  | 576 | 
Cc1cccc(C)c1CN[C@]1(CCC(C)(C)C)C(=O)C(C2=NS(=O)(=O)c3cc(NS(C)(=O)=O)ccc3N2)=C(O)c2ccccc21 | 16 | 55.9 | 11.7 | 3.1 |  | concentration at 1 h [8]: 5860 ng/g; Kp at 6 h [9]: 15; EC50 [10]: 270 nM; EC50 [11]: 6 nM; EC50 [12]: 10 nM; AUC(0-inf) [2]: 4210 ng·h/mL; IC50 [13]: 19 nM; Cmax [7]: 620 ng/mL; concentration at 12 h [14]: 2110 ng/g; Kp at 12 h [15]: 11; Kp at 1 h [16]: 12; concentration at 6 h [17]: 4360 ng/g
COc1ccc(OC)c(CNC2(CCC(C)(C)C)C(=O)C(C3=NS(=O)(=O)c4cc(NS(C)(=O)=O)ccc4N3)=C(O)c3ccccc32)c1 (stereo not drawn) | 10 |  |  |  | 15 | 
CC(C)CCC1(NS(C)(=O)=O)C(=O)C(C2=NS(=O)(=O)c3cc(NS(C)(=O)=O)ccc3N2)=C(O)c2ccccc21 (stereo not drawn) | 24 |  |  |  | 69 | 
CONC1(CCC(C)C)C(=O)C(C2=NS(=O)(=O)c3cc(NS(C)(=O)=O)ccc3N2)=C(O)c2ccccc21 (stereo not drawn) | 10 |  |  |  | 16 | 
CC(C)(C)CCC1(NCc2csc3ccccc23)C(=O)C(C2=NS(=O)(=O)c3cc(NS(C)(=O)=O)ccc3N2)=C(O)c2ccccc21 (stereo not drawn) | 19 |  |  |  | 13 | 
CC(C)(C)CCC1(NC(=O)c2ccccc2)C(=O)C(C2=NS(=O)(=O)c3cc(NS(C)(=O)=O)ccc3N2)=C(O)c2ccccc21 (stereo not drawn) | 151 |  |  |  |  | 
CC(C)CCC1(NCc2ccccc2)C(=O)C(C2=NS(=O)(=O)c3cc(NS(C)(=O)=O)ccc3N2)=C(O)c2ccccc21 (stereo not drawn) | 19 |  |  |  | 34 | 
CC(C)CC[C@@]1(NS(C)(=O)=O)C(=O)C(C2=NS(=O)(=O)c3cc(NS(C)(=O)=O)ccc3N2)=C(O)c2ccccc21 | 7 | 0 | 71.7 | 0.2 | 56 | 
CC(C)(C)CCC1(NCc2ccc3ccccc3c2)C(=O)C(C2=NS(=O)(=O)c3cc(NS(C)(=O)=O)ccc3N2)=C(O)c2ccccc21 (stereo not drawn) | 23 | 28.1 | 23.3 | 2.2 | 16 | AUC(0-inf) [2]: 1020 ng·h/mL; Cmax [7]: 180 ng/mL

— ChEMBL document CHEMBL1138515, “Synthesis and biological characterization of B-ring amino analogues of potent benzothiadiazine hepatitis C virus polymerase inhibitors” (J Med Chem, 2009)
